Measured values reported in ChEMBL document CHEMBL3871300, “Synthesis and evaluation of the anti-proliferative activity of diaryl-3-pyrrolin-2-ones and fused analogs” (Bioorg Med Chem Lett, 2017).

assay: Antiproliferative activity against human U937 cells after 48 hrs by MTT assay; type: functional, cell-based; conditions: U-937, 48 h
In short: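 Human promonocytic U-937 cells exposed to compound for 48 h, then MTT added as an indirect viability read-out via mitochondrial activity. IC50 taken as the concentration reducing viability to 50% of mock-treated cells. Values averaged from at least three independent runs, each with eight replicates, with standard errors; n gives the number of independent runs.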

Going from `Cn1cc(C2=C(c3ccccc3)CNC2=O)c2ccccc21` to `COc1ccc(C2=C(c3cn(C)c4ccccc34)C(=O)NC2)cc1OC`, the IC50 falls from > 100 µM to 10 µM. The second is the more potent here.

Going from `COc1cc2c3c(c4cc(OC)c(OC)cc4c2cc1OC)C(=O)NC3` to `COc1cc2c3c(c4c5ccccc5n(C)c4c2cc1OC)C(=O)NC3`, the IC50 falls from > 100 µM to 48 µM.

First: COc1cc(C2=C(c3ccccc3)CNC2=O)cc(OC)c1OC
Second: COc1cc(C2=C(c3ccccc3)C(=O)NC2)cc(OC)c1OC
The IC50 of the first is 2.5-fold lower: 33 µM for the first, 84 µM for the second. The first is the more potent here.

Compared with `COc1ccc(C2=C(c3cn(C)c4ccccc34)CNC2=O)cc1OC`, `COc1cc(C2=C(c3cn(C)c4ccccc34)C(=O)NC2)cc(OC)c1OC` is lower in IC50: > 100 µM for the first, 38 µM for the second. The second is the more potent here.

Going from `COc1ccc(C2=C(c3ccc(OC)c(OC)c3)C(=O)NC2)cc1OC` to `COc1cc(C2=C(c3cc(OC)c(OC)c(OC)c3)C(=O)NC2)cc(OC)c1OC`, the IC50 falls from 57 µM to 11 µM (5.2-fold).

`COc1cc(C2=CC(=O)NC2)cc(OC)c1OC` and `COc1ccc(C2=CC(=O)NC2)cc1OC` cannot be ordered by IC50: > 100 µM for the first, > 100 µM for the second.

First: Cn1cc(C2=CC(=O)NC2)c2ccccc21
Second: COc1ccc(C2=C(c3ccc(OC)cc3)C(=O)NC2)cc1
The IC50 of the first is higher: > 100 µM for the first, 13 µM for the second.

assay: Cytotoxicity against human U937 cells assessed as cell viability at antiproliferative IC50 after 48 hrs by trypan exclusion assay; type: functional, U-937; conditions: not given

Going from `COc1ccc(C2=C(c3cn(C)c4ccccc34)C(=O)NC2)cc1OC` to `COc1cc(C2=C(c3cc(OC)c(OC)c(OC)c3)C(=O)NC2)cc(OC)c1OC`, the Activity falls from 61% to 51%.
